Common to all, as to format: functional
Assay [1] has as its target T1, DNA polymerase alpha catalytic subunit (Homo sapiens) (UniProt P09884).
T1 sequence (whole entry): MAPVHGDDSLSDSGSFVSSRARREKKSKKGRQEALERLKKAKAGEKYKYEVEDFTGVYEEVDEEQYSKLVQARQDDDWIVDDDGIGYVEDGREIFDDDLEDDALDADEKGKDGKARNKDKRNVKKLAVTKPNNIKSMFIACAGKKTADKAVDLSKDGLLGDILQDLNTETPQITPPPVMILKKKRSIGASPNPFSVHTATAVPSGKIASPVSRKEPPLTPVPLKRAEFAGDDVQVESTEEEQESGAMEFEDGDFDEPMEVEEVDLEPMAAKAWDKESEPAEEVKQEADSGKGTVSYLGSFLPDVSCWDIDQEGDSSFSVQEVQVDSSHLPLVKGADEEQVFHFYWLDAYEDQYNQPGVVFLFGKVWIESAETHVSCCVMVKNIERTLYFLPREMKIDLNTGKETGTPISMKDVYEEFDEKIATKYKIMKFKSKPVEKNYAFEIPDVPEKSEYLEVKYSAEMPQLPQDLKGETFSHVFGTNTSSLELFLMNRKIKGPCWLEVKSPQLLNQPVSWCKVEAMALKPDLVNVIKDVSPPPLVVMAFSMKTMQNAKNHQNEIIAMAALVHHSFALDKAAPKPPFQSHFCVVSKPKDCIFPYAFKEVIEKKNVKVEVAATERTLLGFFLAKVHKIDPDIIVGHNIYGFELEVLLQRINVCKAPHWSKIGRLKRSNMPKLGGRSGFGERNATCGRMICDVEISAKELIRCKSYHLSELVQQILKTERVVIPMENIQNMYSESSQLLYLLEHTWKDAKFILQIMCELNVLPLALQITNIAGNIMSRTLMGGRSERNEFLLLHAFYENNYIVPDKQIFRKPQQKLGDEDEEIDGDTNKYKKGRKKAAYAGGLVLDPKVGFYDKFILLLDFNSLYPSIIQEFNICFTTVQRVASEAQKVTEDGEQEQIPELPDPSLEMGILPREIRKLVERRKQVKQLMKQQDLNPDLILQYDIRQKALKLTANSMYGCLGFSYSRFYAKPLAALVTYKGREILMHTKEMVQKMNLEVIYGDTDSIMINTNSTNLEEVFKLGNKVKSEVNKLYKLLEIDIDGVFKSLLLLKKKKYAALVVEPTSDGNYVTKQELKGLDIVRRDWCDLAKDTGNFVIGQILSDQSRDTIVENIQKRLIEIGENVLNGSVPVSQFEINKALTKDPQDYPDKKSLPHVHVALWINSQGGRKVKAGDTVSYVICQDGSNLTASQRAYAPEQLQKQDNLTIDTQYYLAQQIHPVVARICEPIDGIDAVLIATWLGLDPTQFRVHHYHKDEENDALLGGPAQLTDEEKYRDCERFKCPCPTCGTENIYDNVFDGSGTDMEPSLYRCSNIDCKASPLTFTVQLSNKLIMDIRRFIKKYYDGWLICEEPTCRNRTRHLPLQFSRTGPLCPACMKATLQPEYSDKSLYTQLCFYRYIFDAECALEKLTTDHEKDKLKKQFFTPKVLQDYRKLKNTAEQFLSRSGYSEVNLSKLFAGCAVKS
The assay is described as follows: Compound was tested for the inhibition of HeLa DNA polymerase. The conditions noted are these: concentration not given here. An outline of the steps: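 Cellular polymerase taken from crude HSV1-infected HeLa extract, assayed without (NH4)2SO4. Inhibitor came as 20 µL of a 3-h, 37 °C enzymatic phosphorylation mixture, in 50 mM Tris pH 8 with 5 mM MgCl2, activated salmon sperm DNA and 0.05 mM each dNTP ([3H]dTTP). Incubation 1 h at 37 °C, then TCA-insoluble radioactivity counted.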

Assay [2] has as its system Human alphaherpesvirus 1. The assay is described as follows: Compound was tested for the inhibition of HSV-1 polymerase. Also on record: concentration or dose not given beside the values. The method, boiled down:
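Analog first phosphorylated 3 h at 37 °C with HSV1 TK, GMP kinase, creatine kinase/phosphocreatine, 5 mM ATP and HSV1-infected HeLa crude extract; 20 µL aliquots added to 100 µL polymerase mix with 50 mM Tris pH 8, 5 mM MgCl2, activated salmon sperm DNA, 0.05 mM each dNTP ([3H]dTTP), 0.1 M (NH4)2SO4, and infected-HeLa extract or purified HSV1 polymerase; 1 h 37 °C; TCA-precipitable counts.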

Assay [3] relates to MRC5. The assay is described as follows: Compound was tested for 50% inhibition of HSV-1 induced cytopathic effect in MRC-5 cells; Not active. The conditions noted are these: Homo sapiens, read-out: ED50 (the source's name).
For assay [4], the system named is Human alphaherpesvirus 1. Put plainly: Phosphorylation by HSV-1 thymidine kinase. An outline of the steps: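 Affinity-purified HSV1 TK (1 unit) from infected HeLa cells, 37 °C for 1 h, with 40 µg nucleoside in 50% Me2SO. Buffer: 50 mM Tris pH 7.5, 5 mM MgCl2, 5 mM ATP, 2 mM DTT, 2.5 mM NaF, 15 mM phosphocreatine, creatine kinase and BSA. Nucleoside and phosphates separated by anion-exchange HPLC (KH2PO4 gradient, pH 3.0) and quantified from peak areas.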

Assay [5] relates to MRC5. Put plainly: Compound was tested for 50% inhibition of HSV-1 induced cytopathic effect in MRC-5 cells. The conditions noted are these: Homo sapiens, read-out: ED50 (the source's name).
For assay [6], the system named is MRC5. Put plainly: Compound was tested for 50% inhibition of HSV-1 induced cytopathic effect in MRC-5 cells; 3-6. The note with it: Homo sapiens, read-out: ED50 (the source's name).

In brackets after ≈: the same amount, converted by molar mass.

`Nc1nc2c(ncn2COCCO)c(=O)[nH]1` [ACYCLOVIR]: the inhibition (usually the share of the control response that was lost under treatment) in assay [1] amounted to 37%. In addition, the Inhibition (in general, the relative decrease from the control value, in per cent) in assay [2] came out at 86%.
Turning to `Nc1nc(O)c2ncn(COCC(O)CF)c2n1` (centres undefined), in assay [3], the EC50 is more than 100 µg/mL. The Phosphorylation in assay [4] amounted to 4%.
On to `Nc1nc(O)c2ncn(COCCCO)c2n1`, for which the EC50 in assay [5] is 50 µg/mL (≈ 209 µM). The Phosphorylation in assay [4] is recorded as 88%.
`Nc1nc2c(ncn2COC(CO)CO)c(=O)[nH]1` [GANCICLOVIR] gave an inhibition in assay [1] of 17%. For the same compound, the Inhibition in assay [2] was 60%.
For `Nc1nc(O)c2ncn(COCC(O)CO)c2n1` (single isomer, unassigned; form 2), the Inhibition in assay [2] was determined as 14%.
In assay [1], `Nc1nc(O)c2ncn(COCC(O)CO)c2n1` (centres undefined) [listing 1 of 2 here] gave an inhibition of 6%.
Compound `Nc1nc(O)c2ncn(COCC(O)CO)c2n1` (single isomer, unassigned; form 1) [listing 1 of 2 here] gave an Inhibition in assay [2] of 54%.
For `CC(O)COCn1cnc2c(O)nc(N)nc21` (centres undefined), in assay [5], the EC50 was determined as 100 µg/mL (≈ 418 µM). In addition, the Phosphorylation in assay [4] worked out at 5%.
In assay [2], `Nc1nc(O)c2ncn(COCC(O)CO)c2n1` (centres undefined) [listing 2 of 2 here] came in with an Inhibition of 36%. The EC50 in assay [6] was found to be 3 µg/mL (≈ 11.8 µM). Further, the Phosphorylation in assay [4] amounted to 59%.
For the compound `Nc1nc(O)c2ncn(COCC(O)CO)c2n1` (single isomer, unassigned; form 1) [listing 2 of 2 here], the inhibition in assay [1] is 10%.
For `Nc1nc(O)c2ncn(COCC(F)CO)c2n1` (centres undefined), the EC50 in assay [5] stood at 25 µg/mL (≈ 97.2 µM). This compound showed a Phosphorylation in assay [4] of 42%.

Source of the values: ChEMBL document CHEMBL1123186, “Enzymatic phosphorylation of the antiherpetic agent 9-[(2,3-dihydroxy-1-propoxy)methyl]guanine” (1986).
